In PMC4873341 (Molecular cancer therapeutics, 2016):
Read-outs that look alike come from different tables or passages of the source. Blank lines part the entries; values can stand above or below the molecule they belong to.

How the values were obtained:
[1] = test system: Hh pathway; assay type: cell-based; details: for Induction of Hh pathway activation by sterol alone: Shh-Light2 cells, absence of SHHN conditioned medium; for Hh pathway inhibition by single drug at subtherapeutic dose: posaconazole 1 μM, KAAD-cyclopamine 10 nM, vismodegib 20 nM, SHHN CM
[2] = test system: drug-resistant SMO mutants (D477G, E522K, G457S, S392N, D388N, N223D, L225R); assay type: cell-based, murine
[3] = test system: SMO-G457S; assay type: cell-based, murine
[4] = test system: CYP2C19; details: cited from earlier work
[5] = test system: CYP2C9; details: cited from earlier work
[6] = test system: cytochrome P450 (CYP) 3A4; details: cited from earlier work
[7] = test system: Hh pathway (SMO); experiment: SHH-Light2 reporter assay stimulated with SAG; assay type: cell-based; details: for EC50: read-out: EC50 of SAG
[8] = test system: SMO accumulation in primary cilia; assay type: cell-based; details: SHHN and posaconazole 7.5 μM; ~87% with SHHN and vehicle; p < 0.0001
Outline: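 NIH-3T3 cells were stimulated with SHHN conditioned medium together with 7.5 μM test compound or vehicle. Cells were immunostained for SMO (rabbit polyclonal, 1:750) and acetylated tubulin (mouse monoclonal, 1:1000), then detected with AlexaFluor 488 and 594 secondaries. Confocal images were scored for the percentage of primary cilia with SMO; mean ± S.D. of at least 7 fields.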

[9] = test system: Hh pathway in allografted BCC tumors; experiment: Gli1 mRNA in allografted BCC tumors; assay type: in vivo, mice; details: 30 or 60 mg/kg twice per day by oral gavage for 5 days; p = 0.0224, p = 0.0033
[10] = test system: ASZ and BSZ basal cell carcinoma cells; experiment: Quantitative PCR of Gli1 transcript in ASZ and BSZ basal cell carcinoma cells; assay type: cell-based, murine; details: posaconazole 1 μM; KAAD-cyclopamine 40 nM; GDC-0449 40 nM; 2 days
[11] = test system: CYP 2E1; details: cited from earlier work
[12] = test system: CYP 2C8; details: cited from earlier work
[13] = test system: Hh pathway (Ptch-/- murine embryonic fibroblast cells); assay type: cell-based; details: Mus musculus, read-out: IC50 of Hh pathway inhibition
[14] = Plasma pharmacokinetic study, single oral dose; assay type: in vivo, Balb-c mice; details: for AUC(0-t) / Cmax: Balb-c, mouse, plasma, po
Outline: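 Balb-c mice, given acidified drinking water (pH 2.5), received one oral gavage of test-compound oral suspension diluted in sterile water (30 or 60 mg/kg). Mice were killed at various times. Plasma was extracted with methanol/formic acid containing tolbutamide internal standard and analysed by LC-MS/MS (C18 column). Parameters came from noncompartmental analysis; 3 mice per time point, mean ± S.D.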

[15] = test system: murine Ptch+/-;p53-/- BCC allografts; experiment: Tumor growth of subcutaneous BCC allografts; assay type: in vivo, mice; details: 30 mg/kg or 60 mg/kg twice-daily, oral gavage; p < 0.005
[16] = test system: SMOA1 (SMO W539L) mutant; assay type: cell-based; details: Shh-Light2 SmoA1 cells
[17] = molecular target: SMO (Mus musculus, UniProt P56726); experiment: Fluorescent BODIPY-cyclopamine competition assay; assay type: binding; details: BODIPY-cyclopamine 5 nM
Sequence of SMO (P56726 33-793): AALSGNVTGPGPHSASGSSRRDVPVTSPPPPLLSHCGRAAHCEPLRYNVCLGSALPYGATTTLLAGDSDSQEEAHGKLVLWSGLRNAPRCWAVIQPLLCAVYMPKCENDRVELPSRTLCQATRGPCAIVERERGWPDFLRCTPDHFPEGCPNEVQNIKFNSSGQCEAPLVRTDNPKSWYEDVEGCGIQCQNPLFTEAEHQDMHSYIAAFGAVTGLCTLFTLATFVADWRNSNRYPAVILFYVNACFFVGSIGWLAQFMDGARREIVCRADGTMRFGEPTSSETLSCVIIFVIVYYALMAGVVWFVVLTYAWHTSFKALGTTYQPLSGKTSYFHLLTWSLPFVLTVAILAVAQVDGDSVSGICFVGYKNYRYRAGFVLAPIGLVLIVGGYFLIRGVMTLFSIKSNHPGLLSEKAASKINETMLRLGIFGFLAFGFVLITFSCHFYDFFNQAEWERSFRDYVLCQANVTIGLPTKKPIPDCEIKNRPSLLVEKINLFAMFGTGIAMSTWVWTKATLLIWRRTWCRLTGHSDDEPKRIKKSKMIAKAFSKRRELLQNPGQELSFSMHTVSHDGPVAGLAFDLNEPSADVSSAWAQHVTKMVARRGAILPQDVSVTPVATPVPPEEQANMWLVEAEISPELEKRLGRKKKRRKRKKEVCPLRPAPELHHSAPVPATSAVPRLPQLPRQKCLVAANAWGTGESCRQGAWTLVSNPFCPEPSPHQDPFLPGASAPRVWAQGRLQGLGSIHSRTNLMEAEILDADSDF

[18] = test system: Hh pathway (SMO); experiment: SHH-Light2 reporter assay stimulated with 20; assay type: cell-based
[19] = test system: CYP 2D6; details: cited from earlier work
[20] = test system: CYP 1A2; details: cited from earlier work
[21] = test system: BCC tumors; experiment: Necrosis scoring of H&E sections of BCC tumors; assay type: in vivo, mice; details: posaconazole treated vs vehicle control; p = 0.0028
[22] = higher than human values of ref 41
[23] = increasing concentrations of posaconazole

SMILES: CC(C)=CCC[C@@H](C)[C@H]1CC[C@H]2[C@@H]3CC=C4C[C@@H](O)CC[C@]4(C)[C@H]3CC[C@]12C [desmosterol]
Induction of Hh pathway activation by sterol alone [1]: insufficient to induce Hh pathway activation

SMILES: Cc1c(C(=O)Nc2ccc(N3C[C@@H](C)O[C@@H](C)C3)nc2)cccc1-c1ccc(OC(F)(F)F)cc1 [sonidegib]
Response of sonidegib-resistant SMO mutants ([2]; sonidegib 0.5 μM (~80x IC50)): resistant
Response of SMO-G457S ([3]; sonidegib 0.05 μM): resistant
Response of SMO-G457S ([3]; sonidegib 0.5 μM): inhibited

SMILES: CC(C)CCC[C@@H](C)[C@H]1CC[C@H]2C3=CC[C@H]4C[C@@H](O)CC[C@]4(C)[C@H]3CC[C@]12C [lathosterol]
Induction of Hh pathway activation by sterol alone [1]: insufficient to induce Hh pathway activation

SMILES: CCC(C)n1ncn(-c2ccc(N3CCN(c4ccc(OCC5COC(Cn6cncn6)(c6ccc(Cl)cc6Cl)O5)cc4)CC3)cc2)c1=O (stereo not drawn) [itraconazole]
CYP2C19 inhibition [4]: weaker inhibitors
CYP2C9 inhibition [5]: weaker inhibitors
CYP3A4 inhibition [6]: strong inhibitors and substrates

SMILES: CNC1CCC(N(Cc2cccc(-c3ccncc3)c2)C(=O)c2sc3ccccc3c2Cl)CC1 (stereo not drawn) [SAG]
EC50 ([7]; 0 nM KAAD-cyclopamine): 34 nM
EC50 ([7]; with 100 nM KAAD-cyclopamine): 244 nM

Decrease of the IC50 of posaconazole by KAAD-cyclopamine ([1]; increasing concentrations of KAAD-cyclopamine): ~ 2.5 fold
AUC(0-t) ([14]; 30 mg/kg): 245 µg·h/mL
Cmax ([14]; 30 mg/kg): 16100 ng/mL
AUC(0-t) ([14]; 60 mg/kg): 288 µg·h/mL
Cmax ([14]; 60 mg/kg): 15900 ng/mL
AUC0-24h, murine 30 mg/kg relative to human 800 mg single dose [14, 22]: ~ 5 x
Plasma Cmax, murine 30 mg/kg relative to human 800 mg single dose [14, 22]: ~ 12 x
IC50 ([18]; Shh Light2, read-out: IC50 of pathway activation by 20(S)-hydroxycholesterol): 164 nM
SMILES: CC[C@@H]([C@H](C)O)n1ncn(-c2ccc(N3CCN(c4ccc(OC[C@@H]5CO[C@@](Cn6cncn6)(c6ccc(F)cc6F)C5)cc4)CC3)cc2)c1=O [posaconazole]
Activity against drug-resistant SMO mutants, single drug ([2]; Smo-/- fibroblasts, SHHN CM): showed inhibitory activity against all of the tested drug-resistant SMO mutants
Hh pathway inhibition by single drug at subtherapeutic dose [1]: partially inhibited the Hh pathway
Primary cilia with SMO accumulation [8]: ~ 16%
Hh pathway inhibition in tumors as measured by Gli1 mRNA [9]: significant inhibition of the Hh pathway
Pathway inhibition as measured by Gli1 mRNA, single drug [10]: significantly inhibited the pathway
CYP2E1 inhibition [11]: does not inhibit
CYP2C8 inhibition [12]: does not inhibit
IC50 [13]: 986 nM
Tumor growth compared to vehicle control [15]: significantly suppressed tumor growth
Inhibition of pathway activity [16]: no inhibitory effect
Fluorescence of BODIPY-cyclopamine bound to SMO ([17]; increasing concentrations up to 10 μM): did not significantly decrease the fluorescence
Effect on maximal pathway activation of 20(S)-hydroxycholesterol [18, 23]: decreased maximal pathway activation
Effect on the EC50 of 20(S)-hydroxycholesterol [18, 23]: did not significantly alter the EC50 of the oxysterol
CYP2D6 inhibition [19]: does not inhibit
CYP1A2 inhibition [20]: does not inhibit
CYP2C9 inhibition [5]: does not inhibit
Effect on maximal induction of pathway activation by SAG ([7]; posaconazole 0 to 7.5 μM): significantly decreased the maximal induction of pathway activation
Effect on the EC50 of SAG ([7]; posaconazole 0 to 7.5 μM): did not significantly alter the EC50 of SAG
Tumor necrosis (necrosis score 0-3) [21]: significant levels of necrosis
CYP3A4 inhibition [6]: inhibits

SMILES: CC(C)CCC[C@@H](C)[C@H]1CC[C@H]2[C@@H]3CC=C4C[C@@H](O)CC[C@]4(C)[C@H]3CC[C@]12C [cholesterol]
Induction of Hh pathway activation by sterol alone [1]: insufficient to induce Hh pathway activation

SMILES: CC(O)C(C)n1ncn(-c2ccc(N3CCN(c4ccc(OCC5COC(Cn6cncn6)(c6ccc(Cl)cc6Cl)O5)cc4)CC3)cc2)c1=O (stereo not drawn) [hydroxy-itraconazole]
CYP2C19 inhibition [4]: weaker inhibitors
CYP2C9 inhibition [5]: weaker inhibitors
CYP3A4 inhibition [6]: strong inhibitors and substrates

IC50 ([1]; Shh Light2, read-out: No detectable inhibition of the Hh pathway up to): > 40000 nM
SMILES: C[C@@H](c1ncncc1F)[C@](O)(Cn1cncn1)c1ccc(F)cc1F [voriconazole]

SMILES: CS(=O)(=O)c1ccc(C(=O)Nc2ccc(Cl)c(-c3ccccn3)c2)c(Cl)c1 [vismodegib]
Response of vismodegib-resistant SMO mutants (D477G, E522K) ([2]; vismodegib 0.5 μM (~40x IC50)): resistant
Hh pathway inhibition by single drug at subtherapeutic dose [1]: partially inhibited the Hh pathway
Pathway inhibition as measured by Gli1 mRNA, single drug [10]: significantly inhibited the pathway

SMILES: CC1=C2C[C@H]3[C@@H](CC=C4CC(=O)CC[C@@]43C)[C@@H]2CC[C@]12O[C@@H]1C[C@H](C)CN(CCNC(=O)CCCCCNC(=O)CCc3ccccc3)[C@H]1[C@H]2C [KAAD-cyclopamine]
Hh pathway inhibition by single drug at subtherapeutic dose [1]: partially inhibited the Hh pathway
IC50 ([1]; read-out: IC50 of Hh pathway inhibition (given as 1x IC50), SHH-Light2 cells): 20 nM
Pathway inhibition as measured by Gli1 mRNA, single drug [10]: significantly inhibited the pathway
Fluorescence of BODIPY-cyclopamine bound to SMO ([17]; KAAD-cyclopamine 200 nM and 400 nM): reduced the fluorescence of BD bound to SMO to baseline levels
Shift (increase) of the EC50 of SAG ([7]; KAAD-cyclopamine 20 nM (1x IC50)): ~ 3.5 fold
